PP5 inh: PP5 phosphatase inhibitors, primary screen, biochemical, fluorescence; Serine/threonine-protein phosphatase 5 (Homo sapiens), P53041; purified PP5c, OMFP substrate fluorescence; inhibition, % at 6.7 µM; hit rate 0.18% among 320,000;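 active = inhibition above the campaign's mean inhibition across all tested compounds plus 3 SD, cut at about 9.5% in these data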;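 note: 0% = DMSO only and 100% = 100 µM cantharidin control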
Scp-1 inhibitor: Scp-1 phosphatase inhibitors, primary screen, biochemical, colorimetric, uHTS; Recombinant Scp1, phosphopeptide, malachite green phosphate absorbance; inhibition, % at 20 µM; hit rate 0.88% among 340,000; AID 493091, 2011;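 active = inhibition above about 50% at 20 µM, limit read from the data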;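 note: plate controls were DMSO wells with enzyme for no effect and wells lacking enzyme for full effect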
Target sequence (Q9GZU7 76-261 limits assumed): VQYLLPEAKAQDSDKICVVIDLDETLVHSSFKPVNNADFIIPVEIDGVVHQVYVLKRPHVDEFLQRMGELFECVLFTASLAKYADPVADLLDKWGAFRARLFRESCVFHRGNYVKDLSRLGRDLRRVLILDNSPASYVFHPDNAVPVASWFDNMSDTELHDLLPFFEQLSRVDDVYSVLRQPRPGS
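System: SCP-1 catalytic domain; Reagent: Phospho 17-mer peptide substrate; Doses: one concentration, 20 µM, with 1.0% DMSO; Incubation: 45 min room-temperature reaction, 5 min colour, 30 min stabiliser; Signal: Phosphate-binding colour reagent, absorbance read at 630 nm.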
LMPTP inh: LMPTP phosphatase inhibitors, primary screen, biochemical, fluorescence intensity, uHTS. AID 651560, 2012. inhibition, % at 20 µM. hit rate 0.22% among 360,000. recombinant LMPTP-A, OMFP fluorogenic substrate. Low molecular weight phosphotyrosine protein phosphatase (Homo sapiens), P24666;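 active = compounds that cut the enzyme signal by at least half of the control window in the single-dose screen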;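 note: plate controls were DMSO wells with enzyme plus substrate for no effect and substrate without enzyme for full effect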
Target sequence (P24666 whole entry, looked up): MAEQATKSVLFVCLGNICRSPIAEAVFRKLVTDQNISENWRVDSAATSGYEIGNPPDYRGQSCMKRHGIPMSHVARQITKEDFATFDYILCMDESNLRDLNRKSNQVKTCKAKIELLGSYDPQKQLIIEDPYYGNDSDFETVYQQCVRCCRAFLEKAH
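Test system: LMPTP-A phosphatase enzyme; input: 0.625 nM LMPTP-A final; reagent: OMFP substrate, 400 µM final; compound dosing: 20 µM single dose, 3% DMSO; incubation: 50 min dark incubation at room temperature; measured by: endpoint fluorescence intensity from OMFP dephosphorylation; measure: % inhibition relative to no-enzyme and uninhibited control wells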
PP1 counter: PP1-alpha phosphatase inhibitors, primary screen, counter-screen for PP5 inhibitor project, biochemical, fluorescence, OMFP substrate, single point; Serine/threonine-protein phosphatase PP1-alpha catalytic subunit (Homo sapiens), P62136; purified PP1alpha; inhibition, % at 6.7 µM; hit rate 0.9% among 320,000;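 active = inhibition above the mean inhibition of all tested compounds plus 3 SD, computed separately for each screening campaign, cut at about 15% in these data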
Target sequence (P62136 whole entry, looked up): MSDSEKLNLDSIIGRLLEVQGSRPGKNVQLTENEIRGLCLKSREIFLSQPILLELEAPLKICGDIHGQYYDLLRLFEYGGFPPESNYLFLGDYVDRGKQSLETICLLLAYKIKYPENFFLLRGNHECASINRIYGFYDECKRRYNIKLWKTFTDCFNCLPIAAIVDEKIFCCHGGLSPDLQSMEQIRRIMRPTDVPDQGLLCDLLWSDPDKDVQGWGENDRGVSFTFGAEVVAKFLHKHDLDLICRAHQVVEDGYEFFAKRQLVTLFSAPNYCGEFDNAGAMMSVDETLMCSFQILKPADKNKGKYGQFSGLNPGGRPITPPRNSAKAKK
STEP block: STEP phosphatase inhibitors, primary screen, biochemical, fluorescence intensity, uHTS; recombinant STEP, OMFP fluorogenic substrate; inhibition, % at 20 µM; hit rate 0.25% among 360,000; AID 588621, 2011;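 active = inhibition at 20 µM, scaled per plate between control wells, above about 37%, limit read from the data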;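 note: 0% = DMSO with enzyme and substrate and 100% = substrate only without enzyme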
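medium = Bis-Tris buffer pH 6.0, 2.5 mM DTT, 0.005% Tween 20 | test system = STEP (striatal-enriched tyrosine phosphatase) enzyme, cell-free | measure = normalized % inhibition | compound dosing = 20 µM, 1% DMSO | also added = 25 µM OMFP | schedule = reaction 20 min, ambient temperature | measured by = fluorescence read at 480 nm ex / 540 nm em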
PP1 confirm: PP1 phosphatase inhibitors, confirmation, biochemical, fluorescence, OMFP substrate, triplicate. AID 2358, 2010. hit rate 52% among 1,900. shares compounds with PP1 counter. inhibition, % at 6.7 µM. purified PP1alpha;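 active = mean PP1 inhibition above a set limit taken from the earlier primary screen, cut at about 15% in these data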
PP5 counter: PP5 phosphatase inhibition by PP1 hits, confirmation, counter-screen for PP1 inhibitor project, biochemical, fluorescence, triplicate; purified PP5c, OMFP fluorescence; inhibition, % at 6.7 µM; shares compounds with PP1 counter; hit rate 4% among 1,900;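 active = mean PP5 inhibition over triplicate wells above about 9.5% taken from the earlier PP1 screen, limit read from the data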
An asterisk follows results filed as active; nt = no result shown. This is a sample that favours compounds with a hit; in the whole collection about 1.9% have one here.

SMILES | PP5 inh | Scp-1 inhibitor | LMPTP inh | PP1 counter | STEP block | PP1 confirm | PP5 counter
COc1ccc(CCN2C(=O)CCC2(C)C(=O)NC2CCCC2)cc1OC (stereo not drawn) | -1.0 | -7.2 | -0.4 | -2.5 | 0.2 | nt | nt
Cc1cc(C)c2nc(N3C(=O)C(O)=C(C(=O)c4ccco4)C3c3ccco3)sc2c1 (stereo not drawn) | 2.9 | 51.6* | 22.6 | 32.3* | 24.2 | 31.0* | 1.1
Cc1cccc(/C=N/NC(=O)c2cc(-c3cccnc3)nc3ccccc23)c1 | 1.7 | -9.6 | -1.2 | 77.7* | -3.6 | -2.0 | -1.4
C=CCn1c(SCc2ccc(C(=O)Nc3nccs3)cc2)nnc1-c1ccc(C)c(Cl)c1 | 3.7 | 6.6 | 5.6 | 17.6* | -0.9 | 8.3 | 0.1
Cc1ccc2nc(-c3ccc(SCC(=O)Nc4nnc(C)s4)nc3)[nH]c2c1 | 2.1 | 0.6 | -1.2 | 19.8* | 0.2 | 25.4* | -1.6
O=C(CNC(=O)c1ccc(Br)o1)NCCc1ccc(F)cc1 | 2.0 | -6.9 | -0.2 | 2.3 | -2.2 | nt | nt
C#CCOCCOCCOCCNc1nc(N2CCN(C(=O)CCCCCCCCCCNC(=O)Cn3cc(CCCCCN)nn3)CC2)nc(N2CCN(C(=O)CCCCCCCCCCNC(=O)[C@@H](CCC(=O)O)n3cc(CCCCCN)nn3)CC2)n1 | -0.6 | 13.8 | -7.2 | 3.6 | 1.8 | nt | nt
N#Cc1c(N(CCO)CCO)nc(N)c2c(N)nc3c(c12)CC(=O)N3CC1CCCO1 (stereo not drawn) | 8.2 | 0.2 | 1.4 | -4.0 | -0.2 | nt | nt
Cc1ccc2nc(N3C(=O)C(O)=C(C(=O)c4ccc(C)o4)C3c3ccc(O)cc3)sc2c1 (stereo not drawn) | 0.1 | -10.4 | 10.9 | 30.2* | 5.1 | 21.4* | 0.9
Cc1ccc(C)n1-c1ccc(-n2cnnn2)cc1 | 1.3 | 2.1 | 15.2 | 24.9* | -6.5 | 15.3* | -1.4
C#CCOCCOCCOCCNc1nc(N2CCN(C(=O)CCCCCCCCCCNC(=O)[C@H]([C@@H](C)CC)n3cc(CCCCCN)nn3)CC2)nc(N2CCN(C(=O)CCCCCCCCCCNC(=O)[C@H]([C@@H](C)CC)n3cc(CCCCN=C(N)N)nn3)CC2)n1 | 9.0 | nt | 2.6 | 69.5* | 4.9 | 45.2* | 1.3
Cc1cc(C(=O)Cn2nc(C(=O)O)c3ccccc3c2=O)c(C)n1CCc1ccc(F)cc1 | 2.5 | -6.8 | 3.9 | 23.7* | -1.8 | 22.5* | -2.5
Oc1ccc(Nc2nc(N3CCCC3)c3ccccc3n2)cc1 | -0.1 | 0.8 | 42.9 | 7.0 | 3.8 | nt | nt
C#CCOCCOCCOCCNc1nc(N2CCN(C(=O)CCCCCCCCCCNC(=O)[C@@H](CCSC)n3cc(CCO)nn3)CC2)nc(N2CCN(C(=O)CCCCCCCCCCNC(=O)[C@H](CCSC)n3cc(CCO)nn3)CC2)n1 | 3.2 | 13.6 | 8.5 | 22.6* | -1.3 | 3.9 | 2.0
Fc1cccc(Cl)c1CSc1ccc(-c2cccnc2)nn1 | 1.7 | 11.8 | 1.1 | 58.2* | 1.6 | -0.8 | -0.5
O=C(NCc1ccccc1)c1onc(CSc2ccc(Cl)cc2)c1C(=O)NCC1CC1 | 2.4 | -2.3 | 1.2 | 0.8 | 0.1 | nt | nt
O=S(c1cc(Cl)cc(Cl)c1O)c1cc(Cl)cc(Cl)c1O | nt | nt | 2.2 | nt | nt | nt | nt
O=C(CSc1ccc(-c2ccncc2)nn1)c1ccccc1 | 1.7 | -5.4 | -0.9 | 21.0* | 0.6 | -4.1 | -6.7
O=C(Cc1csc(NC(=O)Nc2cccc(Cl)c2)n1)NC1CCCC1 | 3.9 | 43.2 | 1.0 | 36.2* | 2.5 | 42.0* | -0.9
Cc1ccc(C(=O)NCCCN2CCOCC2)cc1S(=O)(=O)N1CCOCC1 | 2.0 | -3.6 | -6.9 | -3.9 | 1.2 | nt | nt
Cc1cccc(C(=O)OC2CCN(C)CC2)c1 | 1.6 | -6.6 | -0.9 | -0.5 | 1.2 | nt | nt
Cc1oc(-c2ccc(Cl)cc2)cc1-c1nn2c(-c3ccoc3C)nnc2s1 | 2.4 | 44.8 | 8.5 | 24.2* | -0.6 | 19.0* | 0.6
Cc1nc(-c2ccccc2)sc1-c1n[nH]c(=S)n1C | 5.7 | 2.9 | -1.0 | -1.8 | 1.3 | nt | nt
Cc1cccc(Nc2nnc(SCC(=O)c3ccc(Br)s3)s2)c1C | 0.8 | -2.5 | 2.4 | 20.7* | -0.1 | 21.2* | 7.1
COc1ccc(NC(=O)N2CCCC(CCC(=O)N(C)CCc3ccccn3)C2)cc1 (stereo not drawn) | 3.7 | -6.9 | -0.3 | -8.3 | 1.9 | nt | nt
SMILES | PP5 inh | Scp-1 inhibitor | LMPTP inh | PP1 counter | STEP block | PP1 confirm | PP5 counter
COc1cc(/C=C2\SC(=S)NC2=O)ccc1OS(=O)(=O)c1ccccc1 | 3.1 | nt | nt | 19.1* | nt | 20.9* | 1.7
O=C(Cc1cccs1)Nc1nnc(CCc2ccccc2)s1 | 1.8 | 0.3 | 0.9 | 0.6 | -1.4 | nt | nt
O=C(CCCn1ncn2c(cc3occc32)c1=O)N1CCc2ccccc2C1 | 0.0 | -2.2 | -2.2 | -2.0 | 4.9 | nt | nt
S=C(c1ccc(Br)cc1)N1CCCC1 | 1.7 | -12.1 | -1.2 | 0.9 | 1.2 | nt | nt
O=c1[nH]c(C2CCCN(S(=O)(=O)c3cccc(Cl)c3)C2)nc2c1nnn2Cc1ccc2c(c1)OCCO2 (stereo not drawn) | 1.6 | -2.3 | 3.5 | 23.7* | -1.5 | 10.8 | 0.6
CCOC(=O)c1c(CSc2ccc(CC)cc2)oc2ccc(O)c(CN(C)C)c12 | 1.5 | 1.4 | 0.8 | 18.4* | 3.4 | -3.6 | -3.9
O=C(Nc1cccc([N+](=O)[O-])c1)c1cc2ccccc2cc1O | 0.8 | 88.8* | 3.7 | 23.1* | 4.7 | 19.2* | -1.4
COC(=O)c1ccc(C2/C(=C(/O)c3ccc(OC(C)C)cc3)C(=O)C(=O)N2c2cc(C)on2)cc1 (stereo not drawn) | 3.2 | -13.2 | 2.2 | 19.8* | 3.8 | 8.5 | -5.1
COc1cccc(-c2nnc(NC(=O)c3ccc(Cl)s3)o2)c1 | -0.7 | -16.0 | 0.1 | 21.8* | 1.5 | 25.2* | -4.9
C=CCN(CC=C)C(=O)C1CCN(S(=O)(=O)c2ccc(N3CCCC3=O)cc2)CC1 | 0.1 | -9.1 | -1.2 | -0.8 | -0.9 | nt | nt
COc1ccccc1NC(=O)Nc1sccc1-c1nc2ccccc2s1 | 1.8 | -26.6 | 3.7 | 7.0 | 1.4 | nt | nt
CCn1nc(C)cc1C(=O)N1CCCC(C(=O)c2ccc3ccccc3c2)C1 (stereo not drawn) | 3.2 | -2.7 | -0.9 | -5.6 | -0.5 | nt | nt
Clc1ccc(C2=Nn3c(nnc3-c3cc(-c4ccccc4)n[nH]3)SC2)cc1 | 1.7 | -3.4 | 4.2 | 23.2* | 1.4 | 16.2* | -1.3
CC1CCc2c(sc(NC(=O)C(=O)NCc3ccco3)c2C#N)C1 (stereo not drawn) | 1.8 | -6.4 | 0.0 | 20.0* | 1.7 | 20.9* | -3.0

Screening results as filed in PubChem.
